Results taken from ChEMBL document CHEMBL4689842, “EUbOPEN Chemogenomics Library wave 1” (2021).
Values joined by “and” are separate entries in the source; they are usually repeats but may differ in a detail not shown here. Equal values may be shown once.

Tested on: Fibroblast
Experiment: Multiplex assay against human fibroblast
Type: toxicity, cell-based
Outline: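 With compound added, live cells were imaged on a CQ1 microscope at 37°C and 5% CO2; staining with Hoechst33342, BioTracker Green Microtubule Cytoskeleton Dye, MitoTracker Red and Annexin V Alexa Fluor 680 had been done at seeding. The CellPathfinder machine-learning gating scheme split cells into Hoechst high-intensity objects or normal cells, normal cells into healthy, pyknosed or fragmented nuclei, and pyknosed cells into mitotic or apoptotic. The tubulin, mitochondrial-mass and membrane-permeability phenotypes are per cents of healthy-nucleus cells.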

[1] = 12 h, 1 µM, compound concentration 1 uM, replicate 1
[2] = 12 h, 1 µM, compound concentration 1 uM, replicate 2
[3] = 12 h, 10 µM, compound concentration 10 uM, replicate 1
[4] = 12 h, 10 µM, compound concentration 10 uM, replicate 2
[5] = 24 h, 1 µM, compound concentration 1 uM, replicate 1
[6] = 24 h, 1 µM, compound concentration 1 uM, replicate 2
[7] = 24 h, 10 µM, compound concentration 10 uM, replicate 1
[8] = 24 h, 10 µM, compound concentration 10 uM, replicate 2
[9] = 48 h, 1 µM, compound concentration 1 uM, replicate 1
[10] = 48 h, 1 µM, compound concentration 1 uM, replicate 2
[11] = 48 h, 10 µM, compound concentration 10 uM, replicate 1
[12] = 48 h, 10 µM, compound concentration 10 uM, replicate 2

## O=C(Cc1ccc(-c2ccc(OCCN3CCOCC3)cc2)cn1)NCc1ccccc1 [TIRBANIBULIN]
[1]
  Population Apoptotic (%): 71%
  Population Fragmented Nuclei (%): 20%
  Population Healthy Nuclei (%): 47%
  Population Hoechst High Intensity Objects (%): 16%
  Population Membrane Permeable-Phenotype (%): 18%
  Population Mitochondria Different-Phenotype (%): 9%
  Population Mitotic Cells (%): 28%
  Population Normal (%): 83%
  Population Pyknosed Nuclei (%): 31%
  Population Tubulin-Different-Phenotype (%): 12%
  Total Cell Count: 80
[2]
  Population Apoptotic (%): 0%
  Population Fragmented Nuclei (%): 5%
  Population Healthy Nuclei (%): 90%
  Population Hoechst High Intensity Objects (%): 12%
  Population Membrane Permeable-Phenotype (%): 9%
  Population Mitochondria Different-Phenotype (%): 21%
  Population Mitotic Cells (%): 100%
  Population Normal (%): 87%
  Population Pyknosed Nuclei (%): 4%
  Total Cell Count: 108
[3]
  Population Apoptotic (%): 66%
  Population Fragmented Nuclei (%): 30%
  Population Healthy Nuclei (%): 39%
  Population Hoechst High Intensity Objects (%): 15%
  Population Membrane Permeable-Phenotype (%): 17%
  Population Mitochondria Different-Phenotype (%): 13%
  Population Mitotic Cells (%): 33%
  Population Normal (%): 84%
  Population Pyknosed Nuclei (%): 29%
  Population Tubulin-Different-Phenotype (%): 28%
  Total Cell Count: 134
[4]
  Population Apoptotic (%): 50%
  Population Fragmented Nuclei (%): 13%
  Population Healthy Nuclei (%): 78%
  Population Hoechst High Intensity Objects (%): 10%
  Population Membrane Permeable-Phenotype (%): 4%
  Population Mitochondria Different-Phenotype (%): 19%
  Population Mitotic Cells (%): 50%
  Population Normal (%): 89%
  Population Pyknosed Nuclei (%): 7%
  Population Tubulin-Different-Phenotype (%): 12%
  Total Cell Count: 81
[5]
  Population Apoptotic (%): 57%
  Population Fragmented Nuclei (%): 29%
  Population Healthy Nuclei (%): 44%
  Population Hoechst High Intensity Objects (%): 14%
  Population Membrane Permeable-Phenotype (%): 37%
  Population Mitochondria Different-Phenotype (%): 9%
  Population Mitotic Cells (%): 42%
  Population Normal (%): 85%
  Population Pyknosed Nuclei (%): 26%
  Population Tubulin-Different-Phenotype (%): 18%
  Total Cell Count: 84
[6]
  Population Apoptotic (%): 61%
  Population Fragmented Nuclei (%): 16%
  Population Healthy Nuclei (%): 66%
  Population Hoechst High Intensity Objects (%): 9%
  Population Membrane Permeable-Phenotype (%): 6%
  Population Mitochondria Different-Phenotype (%): 44%
  Population Mitotic Cells (%): 38%
  Population Normal (%): 90%
  Population Pyknosed Nuclei (%): 17%
  Population Tubulin-Different-Phenotype (%): 10%
  Total Cell Count: 155
[7]
  Population Apoptotic (%): 54%
  Population Fragmented Nuclei (%): 42%
  Population Healthy Nuclei (%): 37%
  Population Hoechst High Intensity Objects (%): 13%
  Population Membrane Permeable-Phenotype (%): 17%
  Population Mitochondria Different-Phenotype (%): 8%
  Population Mitotic Cells (%): 45%
  Population Normal (%): 86%
  Population Pyknosed Nuclei (%): 20%
  Population Tubulin-Different-Phenotype (%): 35%
  Total Cell Count: 138
[8]
  Population Apoptotic (%): 66%
  Population Fragmented Nuclei (%): 19%
  Population Healthy Nuclei (%): 57%
  Population Hoechst High Intensity Objects (%): 10%
  Population Membrane Permeable-Phenotype (%): 10%
  Population Mitochondria Different-Phenotype (%): 40%
  Population Mitotic Cells (%): 33%
  Population Normal (%): 89%
  Population Pyknosed Nuclei (%): 23%
  Population Tubulin-Different-Phenotype (%): 13%
  Total Cell Count: 82
[9]
  Population Apoptotic (%): 50%
  Population Fragmented Nuclei (%): 40%
  Population Healthy Nuclei (%): 47%
  Population Hoechst High Intensity Objects (%): 14%
  Population Membrane Permeable-Phenotype (%): 31%
  Population Mitochondria Different-Phenotype (%): 2%
  Population Mitotic Cells (%): 50%
  Population Normal (%): 85%
  Population Pyknosed Nuclei (%): 12%
  Population Tubulin-Different-Phenotype (%): 7%
  Total Cell Count: 94
[10]
  Population Apoptotic (%): 71%
  Population Fragmented Nuclei (%): 35%
  Population Healthy Nuclei (%): 59%
  Population Hoechst High Intensity Objects (%): 10%
  Population Membrane Permeable-Phenotype (%): 18%
  Population Mitochondria Different-Phenotype (%): 7%
  Population Mitotic Cells (%): 28%
  Population Normal (%): 89%
  Population Pyknosed Nuclei (%): 4%
  Population Tubulin-Different-Phenotype (%): 15%
  Total Cell Count: 170
[11]
  Population Apoptotic (%): 48%
  Population Fragmented Nuclei (%): 38%
  Population Healthy Nuclei (%): 34%
  Population Hoechst High Intensity Objects (%): 17%
  Population Membrane Permeable-Phenotype (%): 21%
  Population Mitochondria Different-Phenotype (%): 7%
  Population Mitotic Cells (%): 51%
  Population Normal (%): 82%
  Population Pyknosed Nuclei (%): 26%
  Population Tubulin-Different-Phenotype (%): 29%
  Total Cell Count: 143
[12]
  Population Apoptotic (%): 66%
  Population Fragmented Nuclei (%): 44%
  Population Healthy Nuclei (%): 53%
  Population Membrane Permeable-Phenotype (%): 15%
  Population Mitochondria Different-Phenotype (%): 5%
  Population Mitotic Cells (%): 33%
  Population Pyknosed Nuclei (%): 2%
  Population Tubulin-Different-Phenotype (%): 22%
  Total Cell Count: 164

## COCC(=O)NC/C=C/c1ccc2ncnc(Nc3ccc(Oc4ccc(C)nc4)c(C)c3)c2c1 [CP-724714]
[1]
  Population Apoptotic (%): 52% and 82%
  Population Fragmented Nuclei (%): 30% and 25%
  Population Healthy Nuclei (%): 51% and 59%
  Population Hoechst High Intensity Objects (%): 14% and 12%
  Population Membrane Permeable-Phenotype (%): 29% and 10%
  Population Mitotic Cells (%): 47% and 17%
  Population Normal (%): 85% and 87%
  Population Pyknosed Nuclei (%): 18%
  Total Cell Count: 245 and 254
[2]
  Population Fragmented Nuclei (%): 50% and 54%
  Population Healthy Nuclei (%): 33% and 20%
  Population Hoechst High Intensity Objects (%): 27% and 42%
  Population Membrane Permeable-Phenotype (%): 22% and 11%
  Population Normal (%): 72% and 57%
  Population Pyknosed Nuclei (%): 15% and 25%
  Population Tubulin-Different-Phenotype (%): 22% and 44%
  Total Cell Count: 73 and 76
[3]
  Population Apoptotic (%): 51%
  Population Fragmented Nuclei (%): 33%
  Population Healthy Nuclei (%): 37%
  Population Hoechst High Intensity Objects (%): 14%
  Population Membrane Permeable-Phenotype (%): 14%
  Population Mitochondria Different-Phenotype (%): 50%
  Population Mitotic Cells (%): 48%
  Population Normal (%): 85%
  Population Pyknosed Nuclei (%): 29%
  Population Tubulin-Different-Phenotype (%): 87%
  Total Cell Count: 148
[4]
  Population Apoptotic (%): 80%
  Population Fragmented Nuclei (%): 18%
  Population Healthy Nuclei (%): 63%
  Population Hoechst High Intensity Objects (%): 11%
  Population Membrane Permeable-Phenotype (%): 37%
  Population Mitochondria Different-Phenotype (%): 94%
  Population Mitotic Cells (%): 20%
  Population Normal (%): 88%
  Population Pyknosed Nuclei (%): 18%
  Population Tubulin-Different-Phenotype (%): 100%
  Total Cell Count: 62
[5]
  Population Apoptotic (%): 58% and 59%
  Population Fragmented Nuclei (%): 30% and 19%
  Population Healthy Nuclei (%): 51% and 62%
  Population Hoechst High Intensity Objects (%): 14% and 11%
  Population Mitotic Cells (%): 41% and 40%
  Population Normal (%): 85% and 88%
  Population Pyknosed Nuclei (%): 17% and 18%
  Total Cell Count: 243 and 259
[6]
  Population Apoptotic (%): 37% and 77%
  Population Fragmented Nuclei (%): 55% and 57%
  Population Healthy Nuclei (%): 31% and 21%
  Population Hoechst High Intensity Objects (%): 24% and 51%
  Population Membrane Permeable-Phenotype (%): 16% and 11%
  Population Mitochondria Different-Phenotype (%): 22% and 33%
  Population Mitotic Cells (%): 62% and 22%
  Population Normal (%): 75% and 48%
  Population Pyknosed Nuclei (%): 13% and 21%
  Total Cell Count: 77 and 86
[7]
  Population Apoptotic (%): 57%
  Population Fragmented Nuclei (%): 34%
  Population Healthy Nuclei (%): 34%
  Population Hoechst High Intensity Objects (%): 14%
  Population Membrane Permeable-Phenotype (%): 16%
  Population Mitochondria Different-Phenotype (%): 69%
  Population Mitotic Cells (%): 42%
  Population Normal (%): 85%
  Population Pyknosed Nuclei (%): 30%
  Population Tubulin-Different-Phenotype (%): 95%
  Total Cell Count: 144
[8]
  Population Apoptotic (%): 60%
  Population Fragmented Nuclei (%): 16%
  Population Healthy Nuclei (%): 54%
  Population Hoechst High Intensity Objects (%): 11%
  Population Membrane Permeable-Phenotype (%): 51%
  Population Mitochondria Different-Phenotype (%): 96%
  Population Mitotic Cells (%): 40%
  Population Normal (%): 88%
  Population Pyknosed Nuclei (%): 28%
  Population Tubulin-Different-Phenotype (%): 100%
  Total Cell Count: 60
[11]
  Population Apoptotic (%): 77%
  Population Fragmented Nuclei (%): 35%
  Population Healthy Nuclei (%): 44%
  Population Hoechst High Intensity Objects (%): 14%
  Population Membrane Permeable-Phenotype (%): 10%
  Population Mitochondria Different-Phenotype (%): 41%
  Population Mitotic Cells (%): 22%
  Population Normal (%): 85%
  Population Pyknosed Nuclei (%): 20%
  Population Tubulin-Different-Phenotype (%): 86%
  Total Cell Count: 154
[12]
  Population Apoptotic (%): 40%
  Population Fragmented Nuclei (%): 34%
  Population Healthy Nuclei (%): 61%
  Population Hoechst High Intensity Objects (%): 8%
  Population Membrane Permeable-Phenotype (%): 14%
  Population Mitochondria Different-Phenotype (%): 34%
  Population Mitotic Cells (%): 60%
  Population Normal (%): 91%
  Population Pyknosed Nuclei (%): 3%
  Population Tubulin-Different-Phenotype (%): 94%
  Total Cell Count: 163
